This passage reports Activity, EC50 and selectivity ratio results from ChEMBL document CHEMBL2029225, “Synthesis of marine-derived 3-alkylpyridinium alkaloids with potent antiprotozoal activity” (ACS Med Chem Lett, 2011).

Calls of active or inactive are those of the source. No cut-off for these calls is given here.

Data set [1] deals with Trypanosoma brucei brucei. Briefly: Antitrypanosomal activity against Trypanosoma brucei brucei 427 at 1 uM after 48 hrs by hemocytometry. It counts as functional, organism-based. The procedure, abridged: (§1)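 Reversibility test: bloodstream-form T. brucei cultures seeded at 2 × 10⁴ cells, compound added at t = 0 h. Compound was washed out after 24 h or 48 h, or left in. Growth was monitored over 72 h against drug-free controls.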

Data set [2] relates to Trypanosoma brucei brucei. Kind of data set: Antitrypanosomal activity against Trypanosoma brucei brucei 427 at 0.1 uM after 72 hrs by hemocytometry. It counts as functional, organism-based. In outline:
as §1

Data set [3] concerns Trypanosoma brucei brucei. Briefly: Antitrypanosomal activity against bloodstream form of Trypanosoma brucei brucei 427 (BS221) after 72 hrs by alamar blue assay. The class given is functional, organism-based.
Data set [4] deals with Trypanosoma brucei brucei. Kind of data set: Antitrypanosomal activity against TbAt1-deficient bloodstraem form of Trypanosoma brucei brucei 427 (BS221) after 72 hrs by alamar blue assay. It counts as functional, organism-based. On the technique in general: The colour change of resazurin is a common sign of viable cells or microbes.
Data set [5] has as its system Trypanosoma brucei brucei. Briefly: Antitrypanosomal activity against TbAt1-deficient bloodstraem form Trypanosoma brucei brucei B48 after 72 hrs by alamar blue assay. The class given is functional, organism-based. As to conditions: B48, 72 h.
The next data set relates to Leishmania major. Kind of data set: Antileishmanial activity against promastigotes of Leishmania major Friedlin after 72 hrs by alamar blue assay. It counts as functional, organism-based.
The subject of the next data set is Leishmania mexicana. Kind of data set: Antileishmanial activity against amastigotes of Leishmania mexicana MNYC/BZ/62/M379 after 72 hrs by alamar blue assay. It counts as functional, organism-based. As to conditions: MNYC/BZ/62/M379, 72 h.
In the next data set the test system is Plasmodium falciparum. Kind of data set: Antiplasmodial activity against Plasmodium falciparum 3D7 assessed as inhibition of [3H]hypoxanthine incorporation after 18 hrs by liquid scintillation counting. The class given is functional, organism-based.
The test system of another data set is HEK-293T. Briefly: Cytotoxicity against human HEK293T cells after 72 hrs by alamar blue assay. The class given is cell-based.
Data set [6] in a line: Selectivity ratio of EC50 for human HEK293 cells to EC50 for bloodstream form of Trypanosoma brucei brucei 427 (BS221). It counts as ADME, cell-based. The following applies: read-out: Ratio EC50.
A short description of data set [7]: Selectivity ratio of EC50 for human HEK293 cells to EC50 for TbAt1-deficient bloodstraem form of Trypanosoma brucei brucei 427 (BS221). It counts as ADME, cell-based. The following applies: read-out: Ratio EC50.
The test system of data set [8] is Trypanosoma brucei brucei. Kind of data set: Antitrypanosomal activity against bloodstream form of Trypanosoma brucei brucei 427 (BS221) assessed as increased propidium iodide uptake at 50 to 100 uM after 30 mins by real-time cell lysis assay. It counts as functional, organism-based. The procedure, abridged: (§2)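 Real-time lysis assay with bloodstream-form T. brucei: propidium iodide in the medium fluoresces only on binding DNA/RNA in membrane-compromised cells. Fluorescence was followed for up to 8 h across a range of concentrations. The read-out was the time to reach 80% lysis versus concentration.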

Data set [9] concerns Trypanosoma brucei brucei. Kind of data set: Antitrypanosomal activity against bloodstream form of Trypanosoma brucei brucei 427 (BS221) assessed as increased propidium iodide uptake at >/=100 times EC50 after 8 hrs by real-time cell lysis assay. The class given is functional, organism-based. In outline:
as §2

For data set [10], the system named is Trypanosoma brucei brucei. Kind of data set: Antitrypanosomal activity against bloodstream form of Trypanosoma brucei brucei s427 assessed as increase in propidium iodide uptake at 0.3 to 1 uM up to 48 hrs by flow cytometry. The class given is functional, organism-based. The procedure, abridged:
(§3)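 Bloodstream-form T. brucei cultures were exposed to compound for up to 48 h, with duplicate samples taken at 24 and 48 h. Lysis sample: PI added directly for 10 min. DNA-content sample: fixed in 70% methanol or permeabilized with digitonin, RNase-treated, then PI-stained. 10000 cells were counted per panel by flow cytometry, and the experiment was run three times.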
In general terms: In flow cytometry, cells or beads pass a laser one at a time.

Data set [11] has as its system Trypanosoma brucei brucei. Briefly: Antitrypanosomal activity against bloodstream form of Trypanosoma brucei brucei s427 assessed as DNA fragmentation at 0.3 to 1 uM up to 48 hrs by flow cytometry. It counts as functional, organism-based. The procedure, abridged: as §3
In data set [12] the test system is Trypanosoma brucei brucei. Kind of data set: Antitrypanosomal activity against digitonin permeabilized bloodstream form of Trypanosoma brucei brucei s427 assessed as DNA fragmentation at 0.3 to 1 uM up to 48 hrs by flow cytometry. The class given is functional, organism-based. The procedure, abridged:
as §3

For data set [13], the system named is Trypanosoma brucei brucei. Kind of data set: Antitrypanosomal activity against digitonin permeabilized bloodstream form of Trypanosoma brucei brucei s427 assessed as increase in propidium iodide uptake at 0.3 to 1 uM up to 48 hrs by flow cytometry. It counts as functional, organism-based. The procedure, abridged:
as §3

The subject of data set [14] is Trypanosoma brucei brucei. Briefly: Antitrypanosomal activity against digitonin permeabilized bloodstream form of Trypanosoma brucei brucei s427 assessed as decrease in 2C/4C DNA content by DAPI staining-based fluorescent microscopy. The class given is functional, organism-based.
Data set [15] relates to Trypanosoma brucei brucei. Kind of data set: Antitrypanosomal activity against Trypanosoma brucei brucei 427 at 10 uM after 24 hrs by hemocytometry. It counts as functional, organism-based. The procedure, abridged:
as §1

As a reminder, the EC50 is the midpoint of the concentration-response curve. Consider `COc1ccc(C[n+]2cccc(CCCCCCCCCCCCCO)c2)cc1`, for which the outcome in data set [1], in data set [8], in [9] and in data set [15] was Active. The result in data set [2], in [10], in data set [11], in data set [12], in [13] and in data set [14] was inactive. Further, the EC50 in [3] worked out at 49 nM; in [4] it was 84 nM; in data set [5], 62 nM; in the data set on Leishmania major it was 320 nM; with Leishmania mexicana, 650 nM; with Plasmodium falciparum it was 240 nM. The EC50 in the data set on HEK-293T was 21000 nM. For the same compound, the selectivity ratio in data set [6] and in data set [7] was 437 throughout.
